From PubChem BioAssay
CHRM5 agonist: agonists of human muscarinic M5 receptor (CHRM5) | P08912 | CHO-K1 hM5 cells, Fluo-8 calcium fluorescence; 0% DMSO wells, 100% maximal acetylcholine response | activation, % at 3 µM | 360,000 compounds, 0.19% hits | AID 624037;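 active = activation above the run's mean over test compounds plus 3 SD, cut at about 23% in these data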;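 also: signal is peak over basal fluorescence ratio across the kinetic read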
CHRM5 antagonist: antagonists of human muscarinic M5 receptor (CHRM5). inhibition, % at 3 µM. 360,000 compounds, 0.59% hits. CHO-hM5 cells, Fluo-8 calcium fluorescence, ACh EC80. AID 624040;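 active = inhibition above a per-plate cutoff, the mean of that plate's test compounds plus 3 SD, cut at about 27% in these data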;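 also: 0% = acetylcholine EC80 with DMSO and 100% = DMSO without agonist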
CHRM4 PAM: potentiates acetylcholine response at human M4 receptor. P08173. CHO-K1 hM4/Gqi5, Fluo-8 calcium fluorescence, ACh EC20; 0% = ACh EC20, 100% = maximal ACh. activation, % at 3 µM. 360,000 compounds, 0.4% hits. AID 624126;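 active = activation above its plate's cutoff, the mean activation of sample wells plus 3 SD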
Target sequence (P08173 whole entry, looked up): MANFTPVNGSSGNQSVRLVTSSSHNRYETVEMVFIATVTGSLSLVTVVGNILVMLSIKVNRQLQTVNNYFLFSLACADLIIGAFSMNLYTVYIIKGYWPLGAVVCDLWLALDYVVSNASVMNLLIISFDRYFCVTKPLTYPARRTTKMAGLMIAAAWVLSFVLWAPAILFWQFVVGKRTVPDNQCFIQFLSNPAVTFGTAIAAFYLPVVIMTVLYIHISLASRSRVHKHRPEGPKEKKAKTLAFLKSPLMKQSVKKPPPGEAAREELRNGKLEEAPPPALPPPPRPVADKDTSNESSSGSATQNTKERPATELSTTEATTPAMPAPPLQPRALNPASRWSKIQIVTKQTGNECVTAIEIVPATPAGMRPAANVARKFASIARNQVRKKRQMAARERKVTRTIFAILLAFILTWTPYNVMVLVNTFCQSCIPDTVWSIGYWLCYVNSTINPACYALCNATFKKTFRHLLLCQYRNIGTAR
M4 antag: antagonists of human muscarinic M4 receptor (CHRM4) | CHO-hM4 cells, ACh EC80, Fluo-8 calcium fluorescence | inhibition, % at 3 µM | 360,000 compounds, 0.73% hits | P08173;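 active = inhibition above its plate's cutoff, the mean inhibition of sample wells plus 3 SD, cut at about 27% in these data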;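 also: 0% = acetylcholine EC80 with DMSO and 100% = DMSO without agonist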
CHRM5 PAM: potentiates acetylcholine response at human M5 receptor. 360,000 compounds, 0.3% hits. activation, % at 3 µM. CHO-K1 hM5, Fluo-8 calcium, ACh EC20 PAM; 0% = ACh EC20, 100% = ACh EC100. P08912;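 active = activation above the run cutoff, the mean activation of all test compounds plus 3 SD, cut at about 18% in these data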
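Assay system: CHO-K1 hM5 cells. Also added: acetylcholine at EC20 concentration, added after compound. Dosing: 3 µM, single dose. Times: compound preincubation 140 s before EC20 acetylcholine addition. Signal: Fluo-8 calcium fluorescence. Measure: % activation relative to EC20 and EC100 ACh responses. Repeats: singlicate, one well per test compound.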
M4 ag: CHRM4 agonism in calcium assay; 360,000 compounds, 0.14% hits; CHO-K1 hM4/Gqi5, Fluo-8 calcium fluorescence; vehicle 0%, full acetylcholine response 100%; AID 624127; P08173; activation, % at 3 µM;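 active = activation above the run mean over all test wells plus 3 SD, cut at about 32% in these data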;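 also: peak over basal fluorescence ratio per well then scaled between controls; 0% = DMSO wells and 100% = acetylcholine at EC100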
Active calls of the source: *; ! = not active in a repeat. Sampled rows, rich in hits. Any-hit rate of the full collection: about 1.8%.

SMILES | CHRM5 agonist | CHRM5 antagonist | CHRM4 PAM | M4 antag | CHRM5 PAM | M4 ag
Cc1cc(C(F)(F)F)c2c(N)c(C(=O)NC3CC3)sc2n1 | -6 | 3 | 8 | -20 | -4 | 1
CC1CNCCN1S(=O)(=O)c1cccc2cnccc12 (configuration not stated) | 52*! | 4 | -2 | -5 | -19 | 6
CC1CCCN(c2ccc(C(=O)OCn3nnc4ccccc4c3=O)cc2[N+](=O)[O-])C1 (configuration not stated) | 0 | 7 | 0 | 4 | -1 | 1
Cc1cccc(N(C)S(=O)(=O)c2cc3c(cc2C)n(C)c(=O)c(=O)n3C)c1 | -2 | 6 | -7 | -1 | -4 | 4
CCN(CC(=O)Nc1cc(Cl)ccc1C)CC(=O)NC1CC1 | 2 | 14 | 7 | -4 | -5 | 0
CCN(c1ccc(C)cc1C)S(=O)(=O)c1nnc(NC(=O)c2ccco2)s1 | -3 | -5 | 1 | -23 | 0 | 6
O=C(Nc1ccc2c(c1)OCO2)c1cc(C2CCCCN2C(=O)c2ccc3c(c2)CCO3)on1 (configuration not stated) | -4 | 13 | 3 | -14 | 6 | 7
CCOc1ccc(-c2cc(C(=O)N3CCN(c4ccccn4)CC3)c3ccccc3n2)cc1 | 1 | -1 | -4 | 9 | 1 | 7
Cc1c([C@@H]2C[C@H]3CN(Cc4cccc(Cl)c4)C(=O)[C@]34CCCN24)cnn1C | -1 | 3 | -6 | -1 | -4 | 3
Cn1nnnc1SCC(=O)N1c2ccccc2Sc2ccc(Cl)cc21 | -12 | 10 | -13 | 14 | -13 | 2
NC(=O)N1N=C2/C(=C/c3ccccc3)CCCC2C1c1ccccc1 (configuration not stated) | 0 | 8 | 14 | 3 | -5 | 5
COc1ccc(C(=O)Nc2cc(=O)[nH]c3ncnn23)cc1 | -1 | 5 | 4 | 29* | 1 | 0
Cc1c(NC(=O)CN2CCC(C(N)=O)CC2)cccc1[N+](=O)[O-] | 3 | -3 | -2 | 3 | 21* | 2
C=CCc1cc(C=O)cc(OC)c1OCc1ccc(C(=O)O)cc1 | -2 | -9 | 20* | -4 | 18 | 1
COc1ccc(/C=N/N=C2/NC(=O)C(CC(=O)O)S2)cc1OS(=O)(=O)c1ccccc1 (configuration not stated) | 2 | 7 | -1 | -2 | -4 | -1
O=[N+]([O-])c1ccc(NC(=S)NCCc2ccc(Cl)cc2)cc1 | 3 | 27* | -19 | 25 | -17 | 7
CC(=O)Nc1ccc(-n2c(=O)c3ccccc3c3ccccc3c2=O)cc1 | 1 | 8 | 19 | -10 | -6 | 2
COc1cccc(COc2cc3ccccc3nc2C)c1 | 3 | 31* | -2 | 24 | -16 | 9
COc1ccccc1-n1c(C)nc2cc(C(=O)O)ccc21 | 1 | 5 | 14 | 19 | 19* | 1
CCC(=O)N1CCC(C)(C(=O)Nc2ccc3c(c2)OCO3)C1 (configuration not stated) | -1 | -4 | 2 | -2 | 3 | 1
COc1ccc(Nc2nc(-c3cccs3)nc3ccccc23)cc1S(=O)(=O)N1CCOCC1 | -4 | 10 | -30 | 29* | -24 | 17
Cc1cc(OCc2cc(C(=O)N3CCC(Oc4cccnc4)CC3)no2)cc(C)c1Cl | 2 | 24 | -12 | 35* | -24 | 19
COc1cccc(C2=NCCc3cc4c(cc32)OCO4)c1OC | 1 | 4 | -4 | 10 | -4 | 3
CC(=O)NS(=O)(=O)c1ccc(NC(=O)c2cc(-c3cccs3)nc3ccccc23)cc1 | 1 | 14 | 22* | 0 | 0 | 2
CCOC(=O)c1ccc(NC(=O)c2nc[nH]c2C(=O)N(CC)CC)cc1 | 3 | 2 | 22* | -5 | 4 | 2
SMILES | CHRM5 agonist | CHRM5 antagonist | CHRM4 PAM | M4 antag | CHRM5 PAM | M4 ag
O[Si](CCCN1CCCCC1)(c1ccc(F)cc1)C1CCCCC1 (configuration not stated) | 1 | 74* | -19 | 90* | -18 | 5
Cc1ccc2[nH]c(=O)c3cc(C(=O)NCCC(C)C)sc3c2c1 | -4 | 3 | 0 | 3 | 2 | 0
O=C(NCCCO)c1nnc(Cc2c(F)cccc2Cl)o1 | 6 | -7 | 29* | -8 | 12 | 1
Cc1cccc(C)c1-n1c(C)cc(/C=N\Nc2ccc([N+](=O)[O-])cn2)c1C | -6 | 13 | -17 | 35* | -20 | 1
C[C@H](CO)N1C[C@H](C)[C@@H](CN(C)C(=O)Nc2ccc3c(c2)OCO3)Oc2c(NC(=O)Nc3ccc(C(F)(F)F)cc3)cccc2C1=O | 7 | 17 | -7 | 30* | -35 | 31
O=C(NCCc1ccc(F)cc1)C1CCCO1 (configuration not stated) | 1 | 7 | -2 | 5 | -6 | 1
CC(O)(C#CCN1CCCC1)c1ccccc1 (configuration not stated) | -7 | 18 | -1 | 4 | -13 | 0
CCCNC(=O)C1(C)CCN(C(=O)c2cccc(C(F)(F)F)c2)C1 (configuration not stated) | 1 | 3 | -3 | 9 | 0 | 0
CN(C)CCC=C1c2ccccc2C=Cc2ccccc21 | 0 | 99* | -19 | 99* | -18 | 5
COc1ccc(NC(=O)c2cc(-c3cc(Cl)ccc3C)n[nH]2)cn1 | 1 | 1 | -4 | -7 | -4 | 7
CC1(C)Cc2c(c(N3CCOCC3)nc3sc(C(=O)Nc4cccc(Cl)c4)c(N)c23)CO1 | -1 | -12 | 18* | -5 | 13 | 2
COc1ccc(CCNC(=O)c2ccc(CSc3ccc(Cl)cc3)o2)cc1OC | 4 | 22 | -13 | 30* | -25 | 23
S=C(c1ccc(-c2ccc(Cl)cc2Cl)o1)N1CCCC1 | 8 | -15 | 2 | -3 | 22* | -1
C=CCNc1nc(NCc2ccc(N(C)C)cc2)c2sc(-c3ccccc3)cc2n1 | -1 | 2 | -2 | 4 | -6 | 0
COc1ccc(N2CCN(C(=O)C(=O)c3cc(OC)c(OC)c(OC)c3)CC2)cc1 | 1 | 13 | 1 | -14 | -7 | 5
Cc1cccn2cc(CNS(=O)(=O)c3ccc4ccccc4c3)nc12 | 1 | 13 | 3 | 1 | -12 | 9
